Reference: ChEMBL document CHEMBL5653631, “A Potent and Selective ULK1 Inhibitor Suppresses Autophagy and Sensitizes Cancer Cells to Nutrient Stress” (iScience, 2018)

What was measured:
[1] = biological target: Dual specificity protein kinase CLK4 (Homo sapiens) (UniProt Q9HAZ1); experiment: Inhibition of human recombinant CLK4 at 40 nM related to control ULK1
[2] = biological target: Aurora kinase B (Homo sapiens) (UniProt Q96GD4); experiment: Inhibition of human recombinant AurB at 40 nM in presence of ATP by radiometric assay relative to control
Procedure, shortened: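 Part of a radiometric in vitro activity panel of 327 recombinant human kinases. Each kinase was tested in duplicate at one inhibitor concentration. Activity remaining was expressed as a percentage of the vehicle control, and percent inhibition was taken as 100 minus that value.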

[3] = biological target: Serine/threonine-protein kinase SIK3 (Homo sapiens) (UniProt Q9Y2K2); experiment: Inhibition of human recombinant QSK at 500 nM related to control ULK1
[4] = biological target: T1, Rhodopsin kinase GRK1 (Homo sapiens) (UniProt Q15835); experiment: Inhibition of human recombinant RHOK at 15 nM in presence of ATP by radiometric assay relative to control
T1 sequence (whole entry): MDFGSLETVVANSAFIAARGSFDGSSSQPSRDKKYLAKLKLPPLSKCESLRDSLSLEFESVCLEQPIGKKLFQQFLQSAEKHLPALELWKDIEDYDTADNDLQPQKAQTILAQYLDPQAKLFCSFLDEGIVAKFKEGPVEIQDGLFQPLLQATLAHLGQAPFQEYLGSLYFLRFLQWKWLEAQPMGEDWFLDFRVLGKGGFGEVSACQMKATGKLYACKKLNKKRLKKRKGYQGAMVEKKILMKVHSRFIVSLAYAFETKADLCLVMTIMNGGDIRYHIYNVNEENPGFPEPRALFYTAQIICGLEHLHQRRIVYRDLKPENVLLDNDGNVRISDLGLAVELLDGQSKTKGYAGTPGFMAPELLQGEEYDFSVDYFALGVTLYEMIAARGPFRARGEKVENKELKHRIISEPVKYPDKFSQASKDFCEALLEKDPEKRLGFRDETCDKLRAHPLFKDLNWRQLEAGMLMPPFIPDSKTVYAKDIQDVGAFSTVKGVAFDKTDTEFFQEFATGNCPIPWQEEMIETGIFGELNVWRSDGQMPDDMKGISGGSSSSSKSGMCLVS

[5] = biological target: T2, Serine/threonine-protein kinase TAO1 (Homo sapiens) (UniProt Q7L7X3); experiment: Inhibition of human recombinant TAO1 at 15 nM related to control ULK1
T2 sequence (whole entry): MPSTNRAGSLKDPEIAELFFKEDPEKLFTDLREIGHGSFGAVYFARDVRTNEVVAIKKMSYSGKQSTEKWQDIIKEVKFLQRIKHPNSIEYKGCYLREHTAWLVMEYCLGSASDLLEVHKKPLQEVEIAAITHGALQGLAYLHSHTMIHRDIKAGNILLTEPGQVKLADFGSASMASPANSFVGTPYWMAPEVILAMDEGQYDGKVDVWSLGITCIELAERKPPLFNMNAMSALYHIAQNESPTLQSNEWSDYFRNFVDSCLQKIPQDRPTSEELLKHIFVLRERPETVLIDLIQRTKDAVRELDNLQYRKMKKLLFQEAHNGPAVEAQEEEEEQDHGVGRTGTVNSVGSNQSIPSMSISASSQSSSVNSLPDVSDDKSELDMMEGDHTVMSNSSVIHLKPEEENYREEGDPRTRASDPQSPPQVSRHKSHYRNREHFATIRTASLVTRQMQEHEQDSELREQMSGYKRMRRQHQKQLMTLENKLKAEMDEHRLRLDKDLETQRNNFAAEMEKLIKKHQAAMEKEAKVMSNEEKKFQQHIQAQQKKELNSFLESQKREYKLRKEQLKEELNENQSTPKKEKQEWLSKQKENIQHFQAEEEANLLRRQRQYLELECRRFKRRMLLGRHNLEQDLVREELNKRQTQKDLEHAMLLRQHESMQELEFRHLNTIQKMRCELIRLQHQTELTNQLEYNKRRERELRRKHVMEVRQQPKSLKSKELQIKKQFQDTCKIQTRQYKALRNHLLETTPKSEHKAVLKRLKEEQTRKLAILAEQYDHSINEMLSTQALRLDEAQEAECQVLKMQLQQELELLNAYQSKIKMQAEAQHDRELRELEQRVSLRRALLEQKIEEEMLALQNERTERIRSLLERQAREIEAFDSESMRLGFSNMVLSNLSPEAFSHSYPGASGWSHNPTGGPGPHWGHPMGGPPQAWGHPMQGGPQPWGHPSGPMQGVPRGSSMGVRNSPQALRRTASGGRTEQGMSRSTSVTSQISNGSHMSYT

[6] = biological target: Insulin-like growth factor 1 receptor (Homo sapiens) (UniProt P08069); experiment: Inhibition of human recombinant IGF1R at 15 nM related to control ULK1
[7] = biological target: Platelet-derived growth factor receptor alpha (Homo sapiens) (UniProt P16234); experiment: Inhibition of human recombinant PDGFRa at 15 nM in presence of ATP by radiometric assay relative to control
Platelet-derived growth factor receptor alpha (Homo sapiens), sequence (P16234 whole entry): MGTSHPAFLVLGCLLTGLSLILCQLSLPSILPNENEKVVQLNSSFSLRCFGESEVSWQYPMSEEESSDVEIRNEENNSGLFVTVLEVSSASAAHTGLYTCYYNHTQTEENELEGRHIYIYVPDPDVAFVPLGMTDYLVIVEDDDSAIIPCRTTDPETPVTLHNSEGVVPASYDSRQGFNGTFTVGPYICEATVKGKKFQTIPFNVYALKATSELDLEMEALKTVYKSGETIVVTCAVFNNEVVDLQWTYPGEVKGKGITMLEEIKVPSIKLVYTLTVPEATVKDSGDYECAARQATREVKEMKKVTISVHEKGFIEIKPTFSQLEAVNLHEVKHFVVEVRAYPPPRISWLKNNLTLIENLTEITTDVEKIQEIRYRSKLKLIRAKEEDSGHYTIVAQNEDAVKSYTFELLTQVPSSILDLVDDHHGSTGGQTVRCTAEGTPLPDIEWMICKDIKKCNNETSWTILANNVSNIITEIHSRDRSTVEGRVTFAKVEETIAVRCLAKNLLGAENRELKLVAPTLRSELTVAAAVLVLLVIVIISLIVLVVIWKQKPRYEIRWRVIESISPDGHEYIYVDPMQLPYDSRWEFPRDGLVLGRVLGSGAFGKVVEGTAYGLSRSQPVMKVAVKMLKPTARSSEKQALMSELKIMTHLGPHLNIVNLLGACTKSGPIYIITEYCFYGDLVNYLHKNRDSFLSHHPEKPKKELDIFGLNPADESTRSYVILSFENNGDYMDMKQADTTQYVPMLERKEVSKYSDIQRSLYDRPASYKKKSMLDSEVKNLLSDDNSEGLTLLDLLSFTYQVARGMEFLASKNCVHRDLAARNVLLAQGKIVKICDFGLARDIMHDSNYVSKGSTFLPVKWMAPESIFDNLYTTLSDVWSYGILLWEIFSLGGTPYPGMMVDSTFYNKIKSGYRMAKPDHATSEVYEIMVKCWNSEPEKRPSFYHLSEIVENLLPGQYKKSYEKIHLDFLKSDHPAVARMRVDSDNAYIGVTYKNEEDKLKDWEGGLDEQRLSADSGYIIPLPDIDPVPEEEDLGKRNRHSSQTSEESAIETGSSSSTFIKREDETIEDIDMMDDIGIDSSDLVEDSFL

Aurora kinase B (Homo sapiens), sequence (Q96GD4 whole entry): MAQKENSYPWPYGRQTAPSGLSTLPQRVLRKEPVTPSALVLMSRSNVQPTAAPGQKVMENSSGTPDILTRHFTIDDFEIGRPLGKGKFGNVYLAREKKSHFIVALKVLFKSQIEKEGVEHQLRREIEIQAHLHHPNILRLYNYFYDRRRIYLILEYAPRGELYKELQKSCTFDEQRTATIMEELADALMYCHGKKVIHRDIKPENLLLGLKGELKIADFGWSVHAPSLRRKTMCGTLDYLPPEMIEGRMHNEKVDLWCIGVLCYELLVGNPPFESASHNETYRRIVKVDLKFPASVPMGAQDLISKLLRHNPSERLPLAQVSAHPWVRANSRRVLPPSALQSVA
Insulin-like growth factor 1 receptor (Homo sapiens), sequence (P08069 31-736 limits assumed): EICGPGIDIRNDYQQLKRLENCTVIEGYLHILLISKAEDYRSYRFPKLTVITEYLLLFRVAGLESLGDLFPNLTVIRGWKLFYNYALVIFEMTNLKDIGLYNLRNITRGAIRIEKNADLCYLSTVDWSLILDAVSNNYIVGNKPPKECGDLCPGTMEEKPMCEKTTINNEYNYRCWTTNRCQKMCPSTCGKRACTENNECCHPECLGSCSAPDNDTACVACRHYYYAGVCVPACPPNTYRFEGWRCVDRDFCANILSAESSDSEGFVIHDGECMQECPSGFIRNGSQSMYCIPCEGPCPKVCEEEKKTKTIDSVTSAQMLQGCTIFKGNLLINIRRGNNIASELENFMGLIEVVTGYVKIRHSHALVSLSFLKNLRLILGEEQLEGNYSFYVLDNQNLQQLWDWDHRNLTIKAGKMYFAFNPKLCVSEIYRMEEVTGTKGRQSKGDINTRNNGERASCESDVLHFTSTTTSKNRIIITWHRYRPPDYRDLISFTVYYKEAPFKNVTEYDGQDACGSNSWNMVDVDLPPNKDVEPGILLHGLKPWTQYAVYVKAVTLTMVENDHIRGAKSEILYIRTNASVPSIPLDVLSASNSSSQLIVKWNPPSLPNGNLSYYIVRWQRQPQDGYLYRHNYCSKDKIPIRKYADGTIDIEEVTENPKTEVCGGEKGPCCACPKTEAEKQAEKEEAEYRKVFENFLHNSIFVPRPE
Insulin-like growth factor 1 receptor (Homo sapiens), sequence (P08069 741-1367 limits assumed): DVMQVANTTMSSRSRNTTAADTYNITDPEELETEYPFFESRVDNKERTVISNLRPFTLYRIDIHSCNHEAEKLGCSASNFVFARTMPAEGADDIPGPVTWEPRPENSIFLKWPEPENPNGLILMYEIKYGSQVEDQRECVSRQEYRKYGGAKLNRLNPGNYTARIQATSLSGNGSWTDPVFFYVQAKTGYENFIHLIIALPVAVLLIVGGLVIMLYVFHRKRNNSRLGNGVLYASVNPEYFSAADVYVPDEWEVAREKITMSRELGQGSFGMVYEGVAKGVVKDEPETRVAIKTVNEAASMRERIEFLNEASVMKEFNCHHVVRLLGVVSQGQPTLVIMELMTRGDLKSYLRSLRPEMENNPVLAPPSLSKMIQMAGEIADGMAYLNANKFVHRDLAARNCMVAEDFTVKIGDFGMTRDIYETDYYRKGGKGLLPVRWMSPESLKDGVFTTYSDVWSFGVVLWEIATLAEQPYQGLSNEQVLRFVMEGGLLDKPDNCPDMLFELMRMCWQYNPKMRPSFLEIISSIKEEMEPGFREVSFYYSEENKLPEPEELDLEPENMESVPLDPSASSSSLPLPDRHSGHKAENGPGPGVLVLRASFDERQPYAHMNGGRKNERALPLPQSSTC
Dual specificity protein kinase CLK4 (Homo sapiens), sequence (Q9HAZ1 whole entry, looked up): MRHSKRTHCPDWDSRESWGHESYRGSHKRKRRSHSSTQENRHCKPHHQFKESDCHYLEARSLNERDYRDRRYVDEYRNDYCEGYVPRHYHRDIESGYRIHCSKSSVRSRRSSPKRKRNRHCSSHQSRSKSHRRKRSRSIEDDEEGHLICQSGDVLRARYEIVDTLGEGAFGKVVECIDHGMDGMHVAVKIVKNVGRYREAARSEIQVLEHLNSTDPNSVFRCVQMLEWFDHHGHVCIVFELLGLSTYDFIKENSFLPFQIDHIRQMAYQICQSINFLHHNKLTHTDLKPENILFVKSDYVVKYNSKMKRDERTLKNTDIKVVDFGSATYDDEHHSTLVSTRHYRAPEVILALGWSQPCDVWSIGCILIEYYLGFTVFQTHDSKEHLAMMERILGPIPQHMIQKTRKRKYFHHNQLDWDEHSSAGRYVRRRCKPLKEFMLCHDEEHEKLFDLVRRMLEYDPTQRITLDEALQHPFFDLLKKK
Serine/threonine-protein kinase SIK3 (Homo sapiens), sequence (Q9Y2K2 whole entry, looked up): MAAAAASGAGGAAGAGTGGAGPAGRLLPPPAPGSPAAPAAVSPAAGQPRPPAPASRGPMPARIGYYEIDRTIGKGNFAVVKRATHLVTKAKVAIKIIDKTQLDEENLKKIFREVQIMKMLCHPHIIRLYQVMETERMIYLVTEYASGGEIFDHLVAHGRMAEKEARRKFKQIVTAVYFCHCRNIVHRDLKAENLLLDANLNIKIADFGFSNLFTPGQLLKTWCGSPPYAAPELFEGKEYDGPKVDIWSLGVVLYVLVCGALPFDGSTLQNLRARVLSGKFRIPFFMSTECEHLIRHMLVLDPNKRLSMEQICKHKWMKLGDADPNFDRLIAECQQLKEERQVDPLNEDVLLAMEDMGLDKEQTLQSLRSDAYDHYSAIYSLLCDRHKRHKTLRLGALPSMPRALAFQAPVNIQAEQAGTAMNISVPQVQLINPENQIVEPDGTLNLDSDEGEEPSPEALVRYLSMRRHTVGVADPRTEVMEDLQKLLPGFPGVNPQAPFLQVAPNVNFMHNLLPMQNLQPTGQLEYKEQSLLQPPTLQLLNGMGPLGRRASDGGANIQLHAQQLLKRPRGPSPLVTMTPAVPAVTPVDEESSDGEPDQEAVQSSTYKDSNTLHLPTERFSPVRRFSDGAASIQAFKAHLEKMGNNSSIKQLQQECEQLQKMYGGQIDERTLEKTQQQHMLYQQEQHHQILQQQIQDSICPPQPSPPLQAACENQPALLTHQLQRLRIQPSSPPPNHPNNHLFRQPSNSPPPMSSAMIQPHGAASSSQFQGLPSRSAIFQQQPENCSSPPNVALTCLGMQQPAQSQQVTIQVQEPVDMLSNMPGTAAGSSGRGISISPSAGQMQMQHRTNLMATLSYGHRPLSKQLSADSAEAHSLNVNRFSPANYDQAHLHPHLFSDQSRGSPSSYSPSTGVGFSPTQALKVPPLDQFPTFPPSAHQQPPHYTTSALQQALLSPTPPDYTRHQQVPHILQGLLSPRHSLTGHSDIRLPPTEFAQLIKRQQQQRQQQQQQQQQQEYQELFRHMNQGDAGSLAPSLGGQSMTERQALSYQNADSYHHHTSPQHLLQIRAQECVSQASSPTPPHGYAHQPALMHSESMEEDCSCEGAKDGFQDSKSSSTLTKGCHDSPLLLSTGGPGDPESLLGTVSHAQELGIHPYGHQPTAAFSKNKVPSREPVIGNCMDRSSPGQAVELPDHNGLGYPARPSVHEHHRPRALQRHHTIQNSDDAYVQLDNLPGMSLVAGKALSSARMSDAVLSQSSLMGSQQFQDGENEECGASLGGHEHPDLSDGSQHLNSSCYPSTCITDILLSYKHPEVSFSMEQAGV

Compound: O=C(N[C@@H](C1CC1)C(F)(F)F)c1cc(-c2cnn3cc(-c4ccc(F)cc4)cnc23)cs1
- fold change (FC) [1]: 0.71
- inhibition [2]: 49%

Compound: CNC(=O)c1ccccc1Oc1nc(Nc2cc(OC)c(OC)c(OC)c2)ncc1Br
- fold change (FC) [3]: 0.11

Compound: CC(C)[C@H](NC(=O)c1cc(-c2cnn3cc(-c4ccc(OCCN5CCCCC5)cc4)cnc23)cs1)C(F)(F)F
- inhibition [4]: 0%
- fold change (FC) [5]: 0
- fold change (FC) [6]: 0
- inhibition [7]: 5%
